Data published in ChEMBL document CHEMBL1145581, “Design and synthesis of tetrahydroisoquinoline derivatives as potential multidrug resistance reversal agents in cancer” (Bioorg Med Chem Lett, 2008).
Active and inactive are the calls of the source. No cut-off for these calls is given here.

Key:
[1] = Antitumor activity against human K562/A02 cells xenografted in nude mouse assessed as tumor weight at 2 mg/kg; type: functional
Procedure, shortened: (§1)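 SCID nude mice received subcutaneous axillary inoculation of log-phase K562/A02 cells at 1 × 10⁷/ml. The cells were maintained in RPMI 1640 with 10% FCS and ADM 1 µg/ml final. When tumors reached a mean diameter of 0.4–0.6 cm, mice were randomized into groups of ten. Drug was given IV three times weekly, alongside adriamycin; vehicle controls were included. Endpoint was tumor weight. Inhibition ratio was calculated relative to the ADM-alone group.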

P-gp (ABCB1) [2] = molecular target: T1, P-gp (ABCB1) (Homo sapiens, UniProt P08183); test: Inhibition of Pgp-mediated multidrug resistance activity in human MCF7/ADM cells assessed as Rh123 accumulation at 1 umol/L after 30 mins; type: cell-based; details: probe Rh123
Procedure, shortened: (§2)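 MCF-7/ADM cells were maintained with ADM 1 µM and seeded at 4 × 10⁴/ml. They were preincubated 30 min in serum-free RPMI 1640, then given compound (1, 3, 10 µM final) for 30 min. Rh123 10 µM final was added for a further 60 min at 37 °C. After PBS washes and Triton X-100 lysis, intracellular fluorescence was read at ex 488/em 535 nm. Triplicate. Inhibitory ratio = (treated − control)/control × 100, background-corrected.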

P-gp (ABCB1) [3] = molecular target: T1, P-gp (ABCB1); test: Inhibition of Pgp-mediated multidrug resistance activity in human MCF7/ADM cells assessed as Rh123 accumulation at 10 umol/L after 30 mins; type: cell-based; details: probe Rh123; procedure, shortened: as §2
[4] = Antitumor activity against human K562/A02 cells xenografted in nude mouse at 2 mg/kg; type: functional; procedure, shortened: as §1
[5] = molecular target: T2, ATP-dependent translocase ABCB1 (Rattus norvegicus, UniProt P43245); test: Inhibition of Pgp-mediated multidrug resistance activity in rat RBMEC cells assessed as Rh123 accumulation at 1 umol/L after 90 mins; type: cell-based; details: 1.5 h, 1 µM
Procedure, shortened: (§3)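 Primary rat brain microvascular endothelial cells were grown in DF with 20% FCS to a 90% confluent monolayer. They were preincubated 30 min in serum-free DF. Compound (1, 3, 10 µM final) and Rh123 5 µM final were then added for 90 min, with cells collected at different times. Washed cells were lysed with Triton X-100 and fluorescence read at 488/535 nm. Values were normalized to Coomassie protein. Duplicate, ≥3 experiments.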

Rattus norvegicus [6] = test: Toxicity in Sprague-Dawley rat assessed as ventricular sustained tachycardia by measuring aconitine nitrate level at 2 mg.kg, iv by […]; type: organism-based, Cardiac ventricle; details: in vivo
Procedure, shortened: (§4)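 SD rats were anesthetized with urethane 1.2 g/kg ip, and compound in normal saline was given via the femoral vein. Two minutes later, aconitine nitrate was infused IV at constant rate by peristaltic pump. The aconitine dose at onset of premature beats, sustained tachycardia or fibrillation was determined by […]. n = 3.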

K562/A02 = test: Decrease in membrane lipid fluidity in human K562/A02 cells at 10 umol/L; type: functional, cell-based
Procedure, shortened: (§5)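 K562 and K562/A02 cells were grown in RPMI 1640 with 10% FCS and seeded at 1 × 10⁵/ml. They were exposed to 1, 3 or 10 µM compound (final) for 24 h, then washed and labelled with 2 µM DPH for 30 min. After washing, cells were held 10 min at 25 °C. Fluorescence polarization P was read at ex 357.6/em 428.7 nm, with P inversely related to membrane fluidity. Duplicate, ≥3 experiments.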

[7] = Antitumor activity against human K562/A02 cells xenografted in nude mouse at 8 mg/kg; type: functional; procedure, shortened: as §1
[8] = molecular target: T2, ATP-dependent translocase ABCB1; test: Inhibition of Pgp-mediated multidrug resistance activity in rat RBMEC cells assessed as Rh123 accumulation at 3 umol/L after 90 mins; type: cell-based; details: 1.5 h, 3 µM; procedure, shortened: as §3
[9] = molecular target: T2, ATP-dependent translocase ABCB1; test: Inhibition of Pgp-mediated multidrug resistance activity in rat RBMEC cells assessed as Rh123 accumulation at 10 umol/L after 90 mins; type: cell-based; details: 1.5 h, 10 µM; procedure, shortened: as §3
Aorta = test: Toxicity in Sprague-Dawley rat aorta assessed as vascular contractile activity; type: tissue-based; details: in vitro
Procedure, shortened: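 Aortic rings came from SD rats (250–350 g) and were kept at 37 °C under 95% O₂/5% CO₂. Isometric tension was recorded. After 60 min equilibration, rings were contracted with 20 or 80 mM KCl. Drug was then added in increasing concentrations until maximal relaxation. Relaxation was expressed as % of the KCl contraction.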

Rattus norvegicus [10] = test: Toxicity in Sprague-Dawley rat assessed as ventricular fibrillation by measuring aconitine nitrate level at 2 mg.kg, iv by […]; type: organism-based, Cardiac ventricle; details: in vivo; procedure, shortened: as §4
Rattus norvegicus [11] = test: Toxicity in Sprague-Dawley rat assessed as ventricular permeature beat by measuring aconitine nitrate level at 2 mg.kg, iv by […]; type: organism-based, Cardiac ventricle; details: in vivo
P-gp (ABCB1) [12] = molecular target: T1, P-gp (ABCB1); test: Inhibition of Pgp-mediated multidrug resistance activity in human MCF7/ADM cells assessed as Rh123 accumulation at 3 umol/L after 30 mins; type: cell-based; details: probe Rh123; procedure, shortened: as §2
K562 = test: Effect on membrane lipid fluidity in human K562 cells; type: functional, cell-based; procedure, shortened: as §5

T2 sequence (P43245 whole entry): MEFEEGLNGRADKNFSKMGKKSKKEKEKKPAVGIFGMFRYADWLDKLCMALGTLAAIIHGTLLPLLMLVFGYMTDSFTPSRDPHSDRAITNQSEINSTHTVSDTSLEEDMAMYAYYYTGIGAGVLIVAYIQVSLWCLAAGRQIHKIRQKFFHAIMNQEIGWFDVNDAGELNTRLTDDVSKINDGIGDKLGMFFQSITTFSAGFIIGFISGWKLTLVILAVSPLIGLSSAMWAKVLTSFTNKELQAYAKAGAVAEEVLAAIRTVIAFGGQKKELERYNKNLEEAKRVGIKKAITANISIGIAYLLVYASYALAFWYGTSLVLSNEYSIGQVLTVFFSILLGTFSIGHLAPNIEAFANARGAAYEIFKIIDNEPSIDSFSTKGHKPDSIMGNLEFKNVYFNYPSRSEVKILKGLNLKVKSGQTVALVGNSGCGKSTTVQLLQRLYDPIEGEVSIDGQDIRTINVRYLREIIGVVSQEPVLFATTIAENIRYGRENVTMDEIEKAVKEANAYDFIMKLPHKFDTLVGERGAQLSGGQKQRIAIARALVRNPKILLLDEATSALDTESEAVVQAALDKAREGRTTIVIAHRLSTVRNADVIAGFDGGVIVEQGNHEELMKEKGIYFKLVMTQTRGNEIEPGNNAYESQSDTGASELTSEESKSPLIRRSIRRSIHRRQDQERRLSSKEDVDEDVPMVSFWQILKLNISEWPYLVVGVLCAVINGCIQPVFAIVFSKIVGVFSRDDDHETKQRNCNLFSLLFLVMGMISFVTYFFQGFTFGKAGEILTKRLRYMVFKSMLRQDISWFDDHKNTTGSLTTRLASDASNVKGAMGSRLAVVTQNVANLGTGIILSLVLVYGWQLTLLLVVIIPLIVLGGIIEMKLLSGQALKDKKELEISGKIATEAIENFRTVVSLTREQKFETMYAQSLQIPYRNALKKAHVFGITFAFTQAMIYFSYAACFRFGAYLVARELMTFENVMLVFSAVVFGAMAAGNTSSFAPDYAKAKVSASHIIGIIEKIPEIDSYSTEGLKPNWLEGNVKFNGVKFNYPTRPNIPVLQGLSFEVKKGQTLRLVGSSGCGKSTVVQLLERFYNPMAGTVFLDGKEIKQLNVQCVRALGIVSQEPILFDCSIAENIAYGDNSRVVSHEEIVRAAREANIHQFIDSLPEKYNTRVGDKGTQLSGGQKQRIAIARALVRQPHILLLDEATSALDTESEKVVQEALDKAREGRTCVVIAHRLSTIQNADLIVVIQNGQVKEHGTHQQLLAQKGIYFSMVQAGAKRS
T1 sequence (P08183 whole entry): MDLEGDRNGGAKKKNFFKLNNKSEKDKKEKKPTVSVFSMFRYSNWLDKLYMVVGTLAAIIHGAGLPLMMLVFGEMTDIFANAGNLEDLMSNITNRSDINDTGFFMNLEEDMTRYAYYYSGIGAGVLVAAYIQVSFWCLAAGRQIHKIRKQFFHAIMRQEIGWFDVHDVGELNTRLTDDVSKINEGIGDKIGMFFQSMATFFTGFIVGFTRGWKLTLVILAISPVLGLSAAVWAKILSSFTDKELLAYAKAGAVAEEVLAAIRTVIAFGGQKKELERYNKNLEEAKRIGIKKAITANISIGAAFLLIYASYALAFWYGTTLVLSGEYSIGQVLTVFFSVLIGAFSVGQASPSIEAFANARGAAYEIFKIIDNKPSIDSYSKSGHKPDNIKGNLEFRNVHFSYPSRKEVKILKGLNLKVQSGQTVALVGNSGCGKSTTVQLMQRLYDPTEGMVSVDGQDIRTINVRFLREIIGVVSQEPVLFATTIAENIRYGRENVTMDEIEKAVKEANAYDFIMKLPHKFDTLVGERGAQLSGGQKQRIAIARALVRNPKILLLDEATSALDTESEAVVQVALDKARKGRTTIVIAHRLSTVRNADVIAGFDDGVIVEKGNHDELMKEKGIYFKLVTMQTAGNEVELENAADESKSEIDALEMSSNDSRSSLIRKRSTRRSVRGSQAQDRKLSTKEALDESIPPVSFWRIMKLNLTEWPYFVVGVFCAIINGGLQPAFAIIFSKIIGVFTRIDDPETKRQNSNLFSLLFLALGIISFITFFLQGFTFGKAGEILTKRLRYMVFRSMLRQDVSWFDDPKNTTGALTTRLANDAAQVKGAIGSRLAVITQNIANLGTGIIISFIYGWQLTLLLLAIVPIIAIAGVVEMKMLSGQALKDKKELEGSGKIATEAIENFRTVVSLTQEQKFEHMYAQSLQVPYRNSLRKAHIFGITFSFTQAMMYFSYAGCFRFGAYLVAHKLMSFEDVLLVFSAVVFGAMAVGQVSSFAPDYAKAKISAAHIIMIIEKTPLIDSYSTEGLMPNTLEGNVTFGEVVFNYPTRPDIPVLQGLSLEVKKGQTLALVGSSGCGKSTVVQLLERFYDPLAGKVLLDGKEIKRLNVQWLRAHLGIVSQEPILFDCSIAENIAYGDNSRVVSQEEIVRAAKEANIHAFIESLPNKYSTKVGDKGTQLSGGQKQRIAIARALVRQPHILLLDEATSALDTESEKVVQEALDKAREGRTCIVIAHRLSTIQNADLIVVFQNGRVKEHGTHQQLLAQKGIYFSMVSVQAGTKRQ

| inhibition at 0.5 h, 1 µM (P-gp (ABCB1) [2]) [%] | inhibition at 0.5 h, 10 µM (P-gp (ABCB1) [3]) [%] | Activity [5] | Activity [8] | Activity [9] | inhibition at 0.5 h, 3 µM (P-gp (ABCB1) [12]) [%] | Structure (SMILES) | Activity [1] [g] | inhibition in vivo at 2 mg/kg [4] [%] | Activity (Rattus norvegicus [6]) [µg/kg] | Activity (K562/A02) | inhibition in vivo at 8 mg/kg [7] [%] | Activity (Aorta) | Activity (Rattus norvegicus [10]) [µg/kg] | Activity (Rattus norvegicus [11]) [µg/kg] | Activity (K562) |
| --- | --- | --- | --- | --- | --- | --- | --- | --- | --- | --- | --- | --- | --- | --- | --- |
|  |  |  |  |  |  | COc1cccc2c1C(=O)c1c(O)c3c(c(O)c1C2=O)C[C@@](O)(C(=O)CO)C[C@@H]3O[C@H]1C[C@H](N)[C@H](O)[C@H](C)O1 [DOXORUBICIN] | 2.17 |  |  |  |  |  |  |  |  |
| 35.2 | 69.3 | Active | Active | Active | 60.5 | CCCCCCCCN/C(=N/C#N)N1CCc2cc(OC)c(OC)cc2C1Cc1ccc(OC)c(OC)c1 (stereo unspecified) |  | -62.2 | 26.7 | Active | -59.5 | Not Active | 31.5 | 22.4 | inactive |
|  | 98.7 |  |  | Active |  | COc1ccc(CCN(C)CCCC(C#N)(c2ccc(OC)c(OC)c2)C(C)C)cc1OC (stereo unspecified) [VERAPAMIL] |  |  | 44 |  | -66.4 |  | 55 |  | inactive |
